From PubChem BioAssay
Rows were chosen to be rich in hits. Some 1.2% of all compounds tested hit in one or more screens of this group.
TNAP inh noacc: human TNAP enzyme inhibitors, primary screen, biochemical, luminescent, no phosphate acceptor, uHTS; purified TNAP, CDP-star luminescence, 30 min; actives 0.26% (n = 200,000); inhibition, % at 20 µM;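 active = tissue-nonspecific alkaline phosphatase inhibition above about 50% at 20 µM in the single-dose screen, limit read from the data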;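 note: 0% = DMSO negative control and 100% = EDTA positive control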
Target sequence (P05186 whole entry, looked up): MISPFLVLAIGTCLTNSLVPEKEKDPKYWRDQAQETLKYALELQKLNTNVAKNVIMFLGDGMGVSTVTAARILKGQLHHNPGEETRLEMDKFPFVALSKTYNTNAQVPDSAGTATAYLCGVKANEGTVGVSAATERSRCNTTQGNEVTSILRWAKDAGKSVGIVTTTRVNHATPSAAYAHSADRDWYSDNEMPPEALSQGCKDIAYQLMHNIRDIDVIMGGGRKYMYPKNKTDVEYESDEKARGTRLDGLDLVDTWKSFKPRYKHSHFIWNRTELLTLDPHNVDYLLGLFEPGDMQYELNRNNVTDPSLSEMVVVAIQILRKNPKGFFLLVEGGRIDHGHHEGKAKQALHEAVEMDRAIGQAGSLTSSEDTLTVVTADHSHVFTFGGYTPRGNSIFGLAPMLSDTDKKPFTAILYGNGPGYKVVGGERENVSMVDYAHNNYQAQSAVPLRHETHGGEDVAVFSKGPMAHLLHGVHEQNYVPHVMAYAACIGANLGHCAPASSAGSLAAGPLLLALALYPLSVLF
TNAP inh hiacc: human TNAP enzyme inhibitors, primary screen, biochemical, luminescent, high phosphate acceptor level, uHTS; purified TNAP, CDP-star luminescence, 1 M DEA; inhibition, % at 20 µM; actives 0.03% (n = 200,000); AID 1135, 2008;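 active = over 50% inhibition of tissue-nonspecific alkaline phosphatase at 20 µM in the single-dose screen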;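 note: plate controls were DMSO wells for no effect and EDTA-quenched wells as full inhibition for full effect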
INS promoter inh: inhibitors of insulin promoter-driven GFP, primary screen, imaging, TRM-6 cells, eGFP reporter, cell count | inhibition, % at 2 µM | reporter expression induced with tamoxifen | actives 0.9% (n = 130,000);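 active = inhibition above the mean plus 3 SD, with well images judged a real hit on visual review, cut at about 60% in these data, passing the limit was not always enough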
HMGR II inh: inhibitors of E. faecalis class II HMGR, primary screen, biochemical, Enterococcus faecalis; inhibition, % at 10 µM; AID 1066, 2008; purified E. faecalis HMGR, NADPH absorbance 340 nm kinetic; actives 0.41% (n = 190,000);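 active = inhibition above a set limit, the median over all tested compounds plus 3 SD, cut at about 9.5% in these data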;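 note: enzyme runs in reverse so mevalonate oxidation gives rising NADPH absorbance; 0% = complete reaction with DMSO and 100% = background rate lacking mevalonate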
TNAP act hiacc: TNAP activators at high phosphate acceptor level, primary screen, biochemical, luminescence, uHTS. activation factor at 20 µM. purified TNAP, CDP-star luminescence, 1 M DEA, 30 min; active compounds read high; 0 = EDTA background, 1 = DMSO-only activity. Alkaline phosphatase, tissue-nonspecific isozyme (Homo sapiens), P05186. 200,000 tested, under 10 active;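 active = activation factor at least 2 at 20 µM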
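Control set: EDTA negative control, DMSO positive control / Assay system: human TNAP / Quantity: TNAP 1/800 final / Evaluation: TNAP activation factor scaled between EDTA and DMSO control wells / Measured by: luminescent substrate turnover signal / Compound dosing: one dose, 20 µM / Times: 30 min enzyme reaction at room temperature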
An asterisk follows results filed as active; i = inactive; . = no result given; ! = not active in a repeat.

SMILES	TNAP inh noacc	TNAP inh hiacc	INS promoter inh	HMGR II inh	TNAP act hiacc
CC1CCN(C(=O)COC(=O)c2n[nH]c3ccccc23)CC1	58.3*	-0.3	.	0.9	1
CCCn1c(C)cc(C(=O)COC(=O)c2cc(S(=O)(=O)NCC(C)C)c(Cl)cc2Cl)c1C	-0.9	-4.9	-5.7	-7.3	1
CC1=C(C(=O)Nc2ccc(Br)cc2)C(c2ccco2)NC(=O)N1 (stereo unspecified)	-11.7	3.4	67.7*	-9.6	1
Cc1cc(C)nc(NN2C(=O)/C(=C/c3ccc(O)cc3)SC2=S)n1	93.8*	43.3	.	-0.4	0.6
CN(C)/C=C(\C#N)c1nc2ccccc2[nH]1	-14.0	-3.0	57.1	-0.5	1
CN(C)CCOC(c1ccccc1)c1ccccc1	-9.0	-2.0	14.3	17.9*!	1
CC(=O)N1N=C(c2cccs2)CC1c1ccc(C)o1 (stereo unspecified)	-3.1	-4.4	81.8*	-6.2	1
COc1ccc(S(=O)(=O)N(C)C)cc1NC(=O)CSc1nnc(-c2cccnc2)o1	-19.2	-3.1	.	12.7*	1
O=C(O)c1ccccc1Sc1c([N+](=O)[O-])cc(C(F)(F)F)cc1[N+](=O)[O-]	14.5	2.9	72.7*	6.3	1
COc1ccc(/C=C(/C#N)S(=O)(=O)c2ccc(C)cc2)cc1	-16.4	-5.0	41.4	39.8*	1.1
NC(=O)CSC1=Nc2ccccc2C2=NC(c3ccccc3)C(=O)N12 (stereo unspecified)	-8.5	-2.4	78.6*	-7.9	1
CCOC(=O)N1CCN(C(=O)C2c3cc(OC)c(OC)cc3C(=O)N3CCc4ccccc4C23)CC1 (stereo unspecified)	-4.8	-1.4	80.0*	-0.4	1
COc1ccccc1NC(=O)c1c(Nc2ccccc2C)sc(C(=O)Nc2cccc(Cl)c2)c1N	-5.1	-1.5	27.3	-0.9	1
COc1cc(/C=N/c2oc(-c3ccccc3)cc2C#N)ccc1O	23.0	10.0	-8.3	10.1*	0.9
COc1ccc(Cl)cc1NC(=O)CN(c1ccccc1)S(=O)(=O)N(C)C	-9.4	-6.8	12.8	16.7*	1.1
Cc1c(C(=O)N2CCc3ccccc32)cnn1C	-1.3	3.8	0.0	11.1*	1
Cc1nn(CC(=O)OC(C)C(=O)Nc2ccccc2[N+](=O)[O-])c(C)c1[N+](=O)[O-] (stereo unspecified)	-14.3	0.8	.	-6.4	1
Cn1c(=O)c2c(ncn2CC(=O)OCC(=O)Nc2ccccc2)n(C)c1=O	-17.0	-5.6	-29.4	10.2*	1.1
Cn1nccc1C(=O)Oc1cccc(/C=N/NC(=O)c2ccccc2O)c1	-6.1	0.0	.	-0.9	1
O=C1C2CC=CCC2C(=O)N1c1nc2n(n1)C(c1ccccc1)CC(c1ccccc1)N2 (stereo unspecified)	-10.5	-6.0	0.0	-1.8	1.1
O=C(COC(=O)c1n[nH]c2ccccc12)NC(=O)NC1CCCC1	25.1	2.3	-6.2	3.9	1
COc1ccc(OC)c(-c2cc(C3CCN(c4ncccc4[N+](=O)[O-])CC3)[nH]n2)c1	-5.2	1.8	-16.3	-2.4	1
Cn1c(OCc2cccnc2)nc2c1c(=O)n(Cc1ccc(Br)cc1)c(=O)n2C	-2.0	-1.5	.	14.4*	1
N#C/C(=C/c1cccs1)c1nc2ccccc2[nH]1	-5.9	-0.3	75.0*	3.0	1
O=[N+]([O-])c1cccc(-n2cccc2/C=N/Nc2nc(N3CCCCC3)nc(N3CCCCC3)n2)c1	-10.4	-0.9	22.2	6.9	1
SMILES	TNAP inh noacc	TNAP inh hiacc	INS promoter inh	HMGR II inh	TNAP act hiacc
CC(C)Nc1nc(NC(C)C)nc(N(C)C(N)=O)n1	-10.9	-1.8	72.7*	0.3	1
O=C(COC(=O)CNS(=O)(=O)c1c(Cl)cccc1Cl)Nc1cccnc1Cl	3.8	-3.2	23.1	-2.0	1
O=C(O)c1sc2cc(C(F)(F)F)cnc2c1-c1ccccc1	-7.3	-0.7	25.0	0.1	1
C/C(=N\NS(=O)(=O)c1ccccc1)c1ccc2c(c1)OCO2	-4.5	-4.3	40.0	7.4	1
COc1cc(Cn2c(=O)oc3ccc(C)cc32)ccc1OC(C)C	-3.3	-2.8	-12.5	14.2*	1
CC(=O)Nc1ccc(S(=O)(=O)N2CCN(c3ccccn3)CC2)cc1	-9.7	-2.2	33.3	4.1	1
COc1cccc(C(=O)Nc2nc(-c3ccncc3)cs2)c1	10.4	-0.1	76.5*	-3.0	1
COc1ccccc1C(=O)C1CCCN(Cc2cn[nH]c2C2CCCCC2)C1 (stereo unspecified)	-7.2	-4.2	.	-1.3	1
O=C(C1CCC1)N1CCc2cc(S(=O)(=O)NCc3ccco3)ccc21	-13.7	-5.5	81.8*	-8.1	1.1
CCCOc1ccc(-c2cn3ccccc3n2)cc1	-12.3	-2.2	33.3	-1.2	1
Cc1cc(N)n2ncc(-c3ccc(F)cc3)c2n1	-6.6	-8.3	88.6*	0.5	1.1
COc1ccccc1N1CCN(C(=O)c2n[nH]c3ccccc23)CC1	-89.9	-4.0	75.0*	-2.1	1
COCCC(=O)N1CCCC(C(=O)c2ccc3c4c(cccc24)CC3)C1 (stereo unspecified)	3.9	8.2	.	11.0*	0.9
CCOc1cccc(/C=N/NC(=O)c2cc(-c3cccn3C)n[nH]2)c1O	-170.2	-2.3	.	-4.6	1
CCN(Cc1nc2ccccc2c(=O)[nH]1)Cc1nc2cc(OC)c(OC)cc2c(=O)[nH]1	-22.0	-4.6	0.0	-7.2	1
CSc1nc2cc(F)c(F)cc2n1C	-6.5	-5.7	86.5*	-0.4	1.1
COc1cc(NC(=S)NCCN2CCOCC2)cc(OC)c1	-1.9	-0.8	64.3*	-4.1	1
Nc1nonc1C(=O)N/N=C/c1ccc(-c2cccc(C(=O)O)c2)o1	-7.0	-3.4	.	4.6	1
CC(=O)Nc1cccc(NC=C(C#N)C#N)c1	-11.9	-1.4	-11.1	-1.5	1
Cc1nn(-c2ccccc2)c(C)c1/C=N/NC(=O)c1cc(C23CC4CC(CC(C4)C2)C3)[nH]n1	73.4*	-7.8	19.2	1.4	1.1
O=C1CC(N2CCN(C/C=C/c3ccccc3)CC2)C(=O)N1Cc1cccs1 (stereo unspecified)	-8.4	-2.8	-39.4	1.2	1
O=[N+]([O-])c1cccnc1N1CCC(c2cc(-c3ccc(Cl)cc3Cl)n[nH]2)CC1	78.9*	-0.1	-9.4	4.6	1
COc1ccc2cc(C(=O)NCC(=O)O)sc(=O)c2c1OC	-13.0	-2.2	28.9	-1.4	1
c1cncc(C2Nc3ccccc3-c3nc4ccccc4n32)c1 (stereo unspecified)	-14.3	-5.9	32.3	0.9	1.1
Cn1cccc1-c1cc(C(=O)N/N=C/c2cccc(O)c2)[nH]n1	95.8*	7.0	13.3	-2.4	0.9
